Published values from different studies.
Lines come from different studies, so protocols differ.
Effect on: parasite growth

| SMILES | organism | technique | time | setting | IC50 |
| --- | --- | --- | --- | --- | --- |
| CC(C)(C)CC(C)(C)Nc1c(-c2cccnc2)nc2ncccn12 | Leishmania amazonensis | MTT | 72 h | promastigote | > 100 µM |
| COc1ccc(S(=O)(=O)c2ccc(OC)c(OC)c2OC)cc1 | Leishmania braziliensis | MTT | 24 h | promastigote | 32 µM |
| CC(C)(C)CC(C)(C)Nc1c(-c2cccs2)nc2ncccn12 | Leishmania amazonensis | MTT | 72 h | promastigote | > 100 µM |
| C=C1CC[C@@H]2[C@](C)(CCC[C@@]2(C)C(=O)O)[C@H]1CC[C@H](C)CC(=O)O | Leishmania amazonensis | – | 72 h | promastigote | 70 µg/mL |
| COc1ccc(Sc2ccc(OC)c(OC)c2OC)cc1 | Leishmania braziliensis | MTT | 24 h | promastigote | 28 µM |
| Oc1ccc(/C=C/c2cc(O)cc(O)c2)cc1 | Leishmania amazonensis | imaging | 48 h | intracellular, amastigote | 14 µM |
| COc1ccc([S+]([O-])c2ccc(OC)c(OC)c2OC)cc1 (stereo not drawn) | Leishmania braziliensis | MTT | 24 h | promastigote | 15.2 µM |
| C=C1CC[C@@H]2[C@](C)(CCC[C@]2(C)C(=O)O)[C@H]1CC/C(C)=C/C(=O)O | Leishmania amazonensis | – | 72 h | promastigote | 28 µg/mL |
| N=C(N)c1ccc(OCCCCCOc2ccc(C(=N)N)cc2)cc1 | Leishmania amazonensis | imaging | 48 h | intracellular, amastigote | 3.4 µM |
| COc1ccc(Sc2ccccc2)c(OC)c1OC | Leishmania braziliensis | MTT | 24 h | promastigote | 14.3 µM |
| C=C1CC[C@@H]2C(C)(C)CCC[C@@]2(C)[C@@H]1CC/C(C)=C/C(=O)OC | Leishmania amazonensis | – | 72 h | promastigote | 6 µg/mL |
| CC(C)(C)CC(C)(C)Nc1c(-c2ccccc2)nc2ncccn12 | Leishmania amazonensis | MTT | 72 h | promastigote | 50.3 µM |
